Experimental data as given in ChEMBL document CHEMBL1157169, “A class of novel nitronyl nitroxide labeling basic and acidic amino acids: synthesis, application for preparing ESR optionally labeling peptides, and bioactivity investigations” (Bioorg Med Chem, 2008).
Where a SMILES comes first, the peptide text is derived from it. The star is where a group is joined. X2 = CC1(C)N(O)C(c2ccc(OCC(=O)*)cc2)=[N+]([O-])C1(C)C

Columns and labels:
Rattus norvegicus [1] = test: Thrombolytic activity in Wistar rat assessed as reduction in thrombus weight at 10 umol/kg; format: functional
Summary of the method: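 Male Wistar rats (200–300 g) anesthetized with pentobarbital sodium (80.0 mg/kg, ip). A steel helix was left 15 min in 1.0 ml carotid artery blood, and the helix with thrombus was weighed. It was placed in a polyethylene tube filled with heparin sodium (50 IU/ml NS) inserted into the left jugular vein. Heparin was injected, then compound dissolved in NS. Read-out is reduction in thrombus weight.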

Aorta [2] = test: Nitric oxide radical scavenging activity in rat aortic strip assessed as inhibition of acetylcholine-induced vasorelaxation at 1 uM; format: functional, tissue-based
Aorta [3] = test: Nitric oxide radical scavenging activity in rat aortic strip assessed as inhibition of acetylcholine-induced vasorelaxation at 10 uM; format: functional, tissue-based
Aorta [4] = test: Nitric oxide radical scavenging activity in rat aortic strip assessed as inhibition of acetylcholine-induced vasorelaxation at 100 uM; format: functional, tissue-based
Oryctolagus cuniculus = species: Oryctolagus cuniculus; test: Thrombolytic activity against rabbit fibrinogen assessed as fibrinogen lysis area at 4.5 uM
Summary of the method: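 Equal volumes of 0.3% rabbit fibrinogen and 0.95% agarose in 50 mM sodium barbiturate buffer (pH 7.8), coagulated with thrombin (100 IU/mL). After 30 min at 4 °C, 5 mm wells were punched and 30 µl of sample in NS added per well. Plates incubated and lysis area measured in mm². ANOVA.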

Plasma = test: Thrombolytic activity in rabbit plasma assessed as euglobulin clot lysis time at 4.5 uM; format: functional, Oryctolagus cuniculus
Summary of the method: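 Rabbit plasma diluted 1:20 in water and precipitated at pH 5.7 with 0.25% acetic acid for 30 min at 4 °C. Centrifuged at 2000g for 15 min. […] Sample added and time to clot lysis recorded.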

Rattus norvegicus [5] = test: Antithrombotic activity in Wistar rat assessed as dry thrombus weight at 5 umol/kg
Blood [6] = test: Inhibition of 1 uM adenosine diphosphate-induced platelet aggregation in rabbit blood; format: functional, Oryctolagus cuniculus
Summary of the method: (§1)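 Platelet-rich plasma made by centrifuging normal rabbit blood anticoagulated with sodium citrate (3.8% final). Platelets adjusted to 2×10^5/µl with autologous plasma. Aggregation induced by PAF or ADP (final 10^-5–10^-7 M) and read by turbidimetry in an aggregometer. Maximal aggregation rate (Am%) taken as peak height of the curve.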

Blood [7] = test: Inhibition of 10 uM adenosine diphosphate-induced platelet aggregation in rabbit blood; format: functional, Oryctolagus cuniculus; summary of the method: as §1
Blood [8] = test: Inhibition of 10 uM platelet activating factor-induced platelet aggregation in rabbit blood; format: functional, Oryctolagus cuniculus; summary of the method: as §1
Blood [9] = test: Inhibition of 1 uM platelet activating factor-induced platelet aggregation in rabbit blood; format: functional, Oryctolagus cuniculus; summary of the method: as §1
Rattus norvegicus [10] = test: Antithrombotic activity in Wistar rat assessed as wet thrombus weight at 5 umol/kg; format: functional
Summary of the method: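 Male Wistar rats (250–300 g) anesthetized with pentobarbital sodium (80.0 mg/kg, ip). The right carotid artery and left jugular vein were cannulated via a polyethylene tube containing a thread, filled with NS or compound dissolved in NS (vehicle NS). Blood shunted 15 min. The thread was weighed wet, then after 2 weeks in a desiccator weighed dry. n = 10, ANOVA.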

Blood [11] = test: Inhibition of 0.1 uM adenosine diphosphate-induced platelet aggregation in rabbit blood; format: functional, Oryctolagus cuniculus; summary of the method: as §1
Blood [12] = test: Inhibition of 0.1 uM platelet activating factor-induced platelet aggregation in rabbit blood; format: functional, Oryctolagus cuniculus; summary of the method: as §1
PC-12 [13] = test: Radical scavenging activity in rat PC12 cells assessed as inhibition of hydroxyl radical-induced cell damage by MTT assay; format: functional, cell-based
Summary of the method: (§2)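 PC12 cells grown in DMEM with 10% heat-inactivated horse serum, 5% FBS and 1.0 mM pyruvate at 37 °C, 5% CO2. Seeded at 20,000 cells/well on poly-L-lysine and attached 24 h. Pretreated 1 h with 12.5–200 µM compound. Damage induced by SNP 2 mM for 2 h (NO), H2O2 1 mM for 1 h, or H2O2 1 mM/Fe(II) 30 µM for 1 h (·OH). Media replaced, cells incubated 14 h, survival measured by MTT.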

PC-12 [14] = test: Radical scavenging activity in rat PC12 cells assessed as inhibition of hydrogen peroxide radical-induced cell damage by MTT assay; format: functional, cell-based; summary of the method: as §2
PC-12 [15] = test: Radical scavenging activity in rat PC12 cells assessed as inhibition of nitric oxide radical-induced cell damage by MTT assay; format: functional, cell-based; summary of the method: as §2
[16] = Aqueous stability assessed as decomposition time at pH 11.5; format: physicochemical; settings: buffer
Summary of the method: (§3)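 Each sample dissolved in aqueous solution at pH 2.0, 7.4 or 11.5 (final 10^-2 mM) and held at room temperature for up to 200 h. Decomposition followed by TLC (CHCl3/CH3OH, 20:1). Value is the time at which decomposition appeared.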

[17] = Aqueous stability assessed as decomposition time at pH 2.0; format: physicochemical; settings: buffer; summary of the method: as §3
[18] = Aqueous stability assessed as decomposition time at pH 7.4; format: physicochemical; settings: buffer; summary of the method: as §3

| Structure (SMILES) | inhibition (Aorta [2]) | inhibition (Aorta [3]) | inhibition (Aorta [4]) | EC50 (PC-12 [13]) | EC50 (PC-12 [14]) | EC50 (PC-12 [15]) | Time [16] | Time [17] | Time [18] | further results |
| --- | --- | --- | --- | --- | --- | --- | --- | --- | --- | --- |
| C[C@H](NC(=O)[C@@H]1CCCN1)C(=O)N[C@@H](CCCCN)C(=O)O (H-Pro-Ala-Lys-OH) | 4.5% | 6.1% | 9.5% | – | – | – | – | – | – | Activity (Rattus norvegicus [1]): 24.11 mg; Activity (Oryctolagus cuniculus): 214 mm2; Time (Plasma): 101.6 min |
| CC(C)[C@H](NC(=O)[C@H](CC(=O)O)NC(=O)CNC(=O)[C@@H](N)CCCNC(=N)N)C(=O)O (H-RGDV-OH) | 5.3% | 7.6% | 10.5% | – | – | – | – | – | – | dry thrombus weight (Rattus norvegicus [5]): 4.43 mg; inhibition (INH) (Blood [6]): 33.41%; inhibition (INH) (Blood [7]): 49.78%; inhibition (INH) (Blood [8]): 52.07%; inhibition (INH) (Blood [9]): 34.84%; Activity (Rattus norvegicus [10]): 28.6 mg; inhibition (INH) (Blood [11]): 12.65%; inhibition (INH) (Blood [12]): 20.01% |
| COC(=O)[C@@H](N)CC(=O)NCCOc1ccc(C2=[N+]([O-])C(C)(C)C(C)(C)N2O)cc1 | 29.2% | 76% | 99.1% | 55.6 µM | 47.8 µM | 39 µM | – | – | – | – |
| N[C@@H](CCC(=O)O)C(=O)N[C@@H](CS)C(=O)NCC(=O)O (H-Glu-Cys-Gly-OH) | 3.2% | 5.2% | 9.2% | – | – | – | – | – | – | – |
| CC(C)[C@H](NC(=O)[C@H](CC(=O)O)NC(=O)CNC(=O)[C@@H](N)CCCNC(=N)NC(=O)COc1ccc(C2=[N+]([O-])C(C)(C)C(C)(C)N2O)cc1)C(=O)O (H-R(X2)GDV-OH) | 26.2% | 72.8% | 96.6% | 102 µM | 32.8 µM | 93 µM | – | – | – | dry thrombus weight (Rattus norvegicus [5]): 4.18 mg; inhibition (INH) (Blood [6]): 39.6%; inhibition (INH) (Blood [7]): 50.2%; inhibition (INH) (Blood [8]): 50.26%; inhibition (INH) (Blood [9]): 32.8%; Activity (Rattus norvegicus [10]): 26.11 mg; inhibition (INH) (Blood [11]): 16.38%; inhibition (INH) (Blood [12]): 19.88% |
| CC1(C)N(O)C(c2cccnc2)=[N+]([O-])C1(C)C | 1.7% | 16.6% | 48.6% | – | – | – | 18 h | 15 h | 30 h | – |
| CC1(C)N(O)C(c2ccccc2)=[N+]([O-])C1(C)C | 9.8% | 62.7% | 81.9% | – | – | – | > 200 h | > 200 h | > 200 h | – |
| CC1(C)N(O)C(c2ccco2)=[N+]([O-])C1(C)C | 1.6% | 20.2% | 44.4% | – | – | – | 18 h | 15 h | 30 h | – |
| CC1(C)N(O)C(c2ccc([N+](=O)[O-])cc2)=[N+]([O-])C1(C)C | – | 71.3% | 98% | – | – | – | > 200 h | > 200 h | > 200 h | – |
| CC1(C)N(O)C(c2ccc(OCC(=O)N[C@@H](CCCCN)C(=O)O)cc2)=[N+]([O-])C1(C)C | 28.7% | 74% | 98.9% | 99.1 µM | 30.1 µM | 90.6 µM | – | – | – | – |
| CC1(C)N(O)C(c2ccc(OCCNC(=O)CC[C@H](N)C(=O)O)cc2)=[N+]([O-])C1(C)C | 26.2% | 72.4% | 97.1% | 58.1 µM | 49.6 µM | 41.8 µM | – | – | – | – |
| CC(C)(C)OC(=O)N[C@@H](CCCCNC(=O)COc1ccc(C2=[N+]([O-])C(C)(C)C(C)(C)N2O)cc1)C(=O)O | 28% | 72.7% | 97.9% | 97.7 µM | 29.3 µM | 89.9 µM | – | – | – | – |
